Data as given in ChEMBL document CHEMBL4118047, “Antiplasmodial Sesquiterpenoid Lactones from Trichospira verticillata: Structure Elucidation by Spectroscopic Methods and Comparison of Experimental and Calculated ECD Data” (J Nat Prod, 2017).

Assays:
Plasmodium falciparum = test: Antiplasmodial activity against Plasmodium falciparum Dd2 after 72 hrs by SYBR Green I dye-based assay; type: functional, organism-based; conditions: Dd2, 72 h
Outline: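 Ring-stage Dd2 cultures at 1% hematocrit and 1% parasitemia grown 72 h at 37 °C under 5.05% CO₂/4.93% O₂/90.2% N₂ with increasing drug concentrations. Viability read by SYBR Green I DNA quantitation in lysis buffer (0.4 μL dye/mL). IC₅₀ by nonlinear regression. Mean of three independent determinations, each in duplicate, ±SEM.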

HEK293 = test: Cytotoxicity against HEK293 cells assessed as reduction in cell viability after 24 hrs by resazurin dye based assay; conditions: Homo sapiens, HEK293, 24 h
Outline: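 10,000 HEK293 cells per well allowed to adhere, then medium replaced with medium containing varying compound amounts for 24 h. Resazurin sodium salt (0.125 mg/mL, 10 μL per well) added for 2 h. Viability from fluorescence at 585 nm, excitation 540 nm.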

A2780 = test: Antiproliferative activity against human A2780 cells after 2 days by alamar blue assay; type: functional, cell-based; conditions: A2780, 48 h

| Compound | IC50 (Plasmodium falciparum) [µM] | IC50 (HEK293) [µM] | IC50 (A2780) [µM] |
| --- | --- | --- | --- |
| C[C@@H]1CC[C@H]2[C@@H](C)C(=O)O[C@@H]3O[C@@]4(C)CC[C@@H]1[C@]32OO4 [ARTEMISININ] | 0.007 |  |  |
| C=C(C)C(=O)O[C@H]1C/C(C)=C\C(=O)C[C@@]2(C)O[C@H]2[C@H]2OC(=O)C(COC(C)=O)=C12 | 12.1 | 23.8 |  |
| C=C(C)C(=O)O[C@H]1C/C(C)=C\C(=O)/C=C(C)/C=C2/OC(=O)C(COC(C)=O)=C21 | 1.49 | 3.5 | 0.21 |
| C=C(C)C(=O)O[C@H]1C/C(C)=C\C(=O)/C=C(\C)[C@@H](O)[C@@H]2OC(=O)C(COC(C)=O)=C12 | 37.1 | 56 |  |
| C=C(C)C(=O)O[C@@H]1C/C(C)=C\[C@@]2(O)C=C(C)[C@H](O2)[C@H]2OC(=O)C(COC(C)=O)=C12 | 44.3 | 58.8 |  |
